Reference: ChEMBL document CHEMBL4382197, “Discovery of QCA570 as an Exceptionally Potent and Efficacious Proteolysis Targeting Chimera (PROTAC) Degrader of the Bromodomain and Extra-Terminal (BET) Proteins Capable of Inducing Complete and Durable Tumor Regression” (J Med Chem, 2018)
pIC50: −log10 of the molar value. Calls of active or inactive are those of the source. The rule behind the calls is not given here.

Experiments:
[1] = target: Protein cereblon/Eukaryotic peptide chain release factor GTP-binding subunit ERF3A/Cullin-4A (Homo sapiens) (UniProt Q96SW2+Q13619+P15170); experiment: Induction of Cereblon/Cullin 4A-mediated-GSPT1 degradation in human RS4:11 cells at 0.01 to 10 nM after 3 hrs by Western blot analysis; format: cell-based
[2] = system: RS4-11; experiment: Growth inhibition of human RS4:11 cells after 96 hrs by CCK8 assay; format: functional, cell-based; conditions: RS4-11, 96 h
[3] = target: T1, Protein cereblon/Bromodomain-containing protein 3/Cullin-4A (Homo sapiens) (UniProt Q15059+Q96SW2+Q13619); experiment: Protac activity at cereblon/cullin 4A/BRD3 in human RS4:11 cells assessed as BRD3 degradation at 10 pM after 3 hrs by Western blot analysis; format: cell-based
[4] = target: T2, Protein cereblon/Bromodomain-containing protein 4/Cullin-4A (Homo sapiens) (UniProt O60885+Q96SW2+Q13619); experiment: Protac activity at cereblon/cullin 4A/BRD4 in human RS4:11 cells assessed as BRD4 degradation at 10 pM after 3 hrs by Western blot analysis; format: cell-based
[5] = target: T3, Protein cereblon/Bromodomain-containing protein 2/Cullin-4A (Homo sapiens) (UniProt P25440+Q96SW2+Q13619); experiment: Protac activity at cereblon/cullin 4A/BRD2 in human RS4:11 cells assessed as BRD2 degradation at 30 to 100 pM after 3 hrs by Western blot analysis; format: cell-based
[6] = target: T3, Protein cereblon/Bromodomain-containing protein 2/Cullin-4A (Homo sapiens); experiment: Protac activity at cereblon/cullin 4A/BRD2 in human MV4-11 cells assessed as BRD2 degradation at 30 to 100 pM after 3 hrs by Western blot analysis; format: cell-based
[7] = target: T2, Protein cereblon/Bromodomain-containing protein 4/Cullin-4A (Homo sapiens); experiment: Protac activity at cereblon/cullin 4A/BRD4 in human RS4:11 cells assessed as BRD4 degradation at 0.5 nM after 3 hrs by Western blot analysis; format: cell-based
[8] = target: T3, Protein cereblon/Bromodomain-containing protein 2/Cullin-4A (Homo sapiens); experiment: Protac activity at cereblon/cullin 4A/BRD2 in human RS4:11 cells assessed as BRD2 degradation at 0.5 nM after 3 hrs in presence of lenalidomide by Western blot analysis; format: cell-based
Outline: (§1)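 RS4;11 cells were pre-treated for 2 h with DMSO, lenalidomide (10 μM), MLN4924 (1 μM) or MG-132 (20 μM). The degrader was then added at 0.5 nM for 3 h. Lysates were immunoblotted for BRD2, BRD3 and BRD4, with GAPDH as loading control.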

[9] = target: T1, Protein cereblon/Bromodomain-containing protein 3/Cullin-4A (Homo sapiens); experiment: Protac activity at cereblon/cullin 4A/BRD3 in human RS4:11 cells assessed as BRD3 degradation at 0.5 nM after 3 hrs in presence of lenalidomide by Western blot analysis; format: cell-based; outline: as §1
[10] = target: T3, Protein cereblon/Bromodomain-containing protein 2/Cullin-4A (Homo sapiens); experiment: Protac activity at cereblon/cullin 4A/BRD2 in human RS4:11 cells assessed as BRD2 degradation at 0.5 nM after 3 hrs in presence of proteasome inhibitor MG132 by Western blot analysis; format: cell-based; outline: as §1
[11] = system: MV4-11; experiment: Induction of apoptosis in human MV4-11 cells after 24 to 48 hrs by Annexin V/propidium iodine-double staining-based flow cytometry; format: functional, cell-based
Outline: (§2)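 Leukemia cells were treated for 24 h or 48 h at the indicated concentrations. They were then collected, washed in cold PBS and stained with Annexin V and propidium iodide. Apoptotic fraction was measured by flow cytometry.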

[12] = system: RS4-11; experiment: Induction of apoptosis in human RS4:11 cells at 0.1 nM after 48 hrs by Annexin V/propidium iodine-double staining-based flow cytometry relative to control; format: functional; outline: as §2
[13] = system: RS4-11; experiment: Induction apoptosis in human RS4:11 cells assessed as caspase-3 activation at 0.3 nM after 24 hrs by Western blot analysis; format: functional, cell-based
Outline: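 Cells (1.5–2×10^6/well) were treated for 24 h, washed in cold PBS and lysed in RIPA with protease inhibitors. 20 µg lysate was run on 4–20% or 4–12% gels and transferred to PVDF. Blots were probed for cleaved PARP and cleaved caspase 3, with GAPDH as loading control. Detection by ECL.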

[14] = system: Mus musculus; experiment: In vivo Protac activity at cereblon/cullin/BRD2 in tumor of human RS4:11 cells xenografted in SCID mouse assessed as reduction in BRD2 protein expression at 1 to 5 mg/kg, iv administered as single dose and measured at 1 to 6 hrs by Western blot analysis; format: functional, organism-based
Outline: (§3)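 SCID mice bearing subcutaneous RS4;11 tumors were given a single intravenous dose of 1 or 5 mg/kg. Tumors were harvested at 1, 6 and 24 h, two mice per time point. Tissue was ground in liquid nitrogen and lysed in CST buffer with protease inhibitors. 20 µg lysate per lane was probed for BRD2, BRD3, BRD4, c-Myc and cleaved PARP, with GAPDH as loading control.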

[15] = system: Mus musculus; experiment: In vivo Protac activity at cereblon/cullin/BRD3 in tumor of human RS4:11 cells xenografted in SCID mouse assessed as reduction in BRD3 protein expression at 1 to 5 mg/kg, iv administered as single dose and measured at 1 to 6 hrs post dose by Western blot analysis; format: functional, organism-based; outline: as §3
[16] = system: Mus musculus; experiment: In vivo Protac activity at cereblon/cullin/BRD4 in tumor of human RS4:11 cells xenografted in SCID mouse assessed as reduction in BRD4 protein expression at 1 to 5 mg/kg, iv administered as single dose and measured at 1 to 6 hrs post dose by Western blot analysis; format: functional, organism-based; outline: as §3
[17] = system: Mus musculus; experiment: In vivo Protac activity at cereblon/cullin/BRD4 in tumor of human RS4:11 cells xenografted in SCID mouse assessed as reduction in BRD4 protein expression at 1 to 5 mg/kg, iv administered as single dose and measured at 24 hrs post dose by Western blot analysis; format: functional, organism-based; outline: as §3
[18] = Drug uptake in plasma of SCID mouse xenografted with human RS4:11 cells at 5 mg/kg, iv measured at 6 hrs by LC-MS/MS analysis; format: ADME, organism-based; conditions: in vivo, BLD = below limit of detection
Outline: (§4)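 Female SCID mice with RS4;11 tumors received a single 5 mg/kg intravenous dose in 20% PCP/80% PBS. Plasma (heparin) and tissues were taken at 1, 3 and 6 h, one mouse per time point in duplicate. Plasma was precipitated with acetonitrile containing internal standard. Tissues were homogenized 5:1 in 20% acetonitrile. Quantified by LC-MS/MS against spiked plasma standards (2–2000 ng/mL); values in ng/ml or ng/g.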

[19] = Drug uptake in heart of SCID mouse xenografted with human RS4:11 cells at 5 mg/kg, iv measured at 6 hrs by LC-MS/MS analysis; format: ADME, organism-based; conditions: in vivo, BLD = below limit of detection; outline: as §4
[20] = Drug uptake in lungs of SCID mouse xenografted with human RS4:11 cells at 5 mg/kg, iv measured at 6 hrs by LC-MS/MS analysis; format: ADME, organism-based, Lung; conditions: in vivo, BLD = below limit of detection; outline: as §4
[21] = system: MV4-11; experiment: Antitumor activity against human MV4-11 cells xenografted in SCID mouse assessed tumor regression at 1 mg/kg, iv administered 3 times per week for 2 weeks; format: functional, organism-based
Outline: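 MV4;11 xenografts: 5×10^6 cells in 50% Matrigel injected subcutaneously on the dorsal side of SCID mice, one tumor per mouse. Mice randomized at ~100 mm3. Dosed intravenously three times a week for two weeks. Tumor volume = L × W2/2; body weight monitored.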

[22] = Toxicity in SCID mouse xenografted with human RS4:11 cells at 1 to 5 mg/kg, iv administered 3 times per week for 3 weeks; format: organism-based; conditions: in vivo, 504 h
Outline: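 SCID mice received a subcutaneous dorsal implant of 5×10^6 RS4;11 cells in 50% Matrigel, one tumor per mouse. Mice were randomized at ~100 mm3 into treatment or vehicle groups. Doses were 1, 2.5 or 5 mg/kg three times weekly for 3 weeks, with body weight and signs of toxicity monitored.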

T3 sequence (P25440 whole entry, looked up): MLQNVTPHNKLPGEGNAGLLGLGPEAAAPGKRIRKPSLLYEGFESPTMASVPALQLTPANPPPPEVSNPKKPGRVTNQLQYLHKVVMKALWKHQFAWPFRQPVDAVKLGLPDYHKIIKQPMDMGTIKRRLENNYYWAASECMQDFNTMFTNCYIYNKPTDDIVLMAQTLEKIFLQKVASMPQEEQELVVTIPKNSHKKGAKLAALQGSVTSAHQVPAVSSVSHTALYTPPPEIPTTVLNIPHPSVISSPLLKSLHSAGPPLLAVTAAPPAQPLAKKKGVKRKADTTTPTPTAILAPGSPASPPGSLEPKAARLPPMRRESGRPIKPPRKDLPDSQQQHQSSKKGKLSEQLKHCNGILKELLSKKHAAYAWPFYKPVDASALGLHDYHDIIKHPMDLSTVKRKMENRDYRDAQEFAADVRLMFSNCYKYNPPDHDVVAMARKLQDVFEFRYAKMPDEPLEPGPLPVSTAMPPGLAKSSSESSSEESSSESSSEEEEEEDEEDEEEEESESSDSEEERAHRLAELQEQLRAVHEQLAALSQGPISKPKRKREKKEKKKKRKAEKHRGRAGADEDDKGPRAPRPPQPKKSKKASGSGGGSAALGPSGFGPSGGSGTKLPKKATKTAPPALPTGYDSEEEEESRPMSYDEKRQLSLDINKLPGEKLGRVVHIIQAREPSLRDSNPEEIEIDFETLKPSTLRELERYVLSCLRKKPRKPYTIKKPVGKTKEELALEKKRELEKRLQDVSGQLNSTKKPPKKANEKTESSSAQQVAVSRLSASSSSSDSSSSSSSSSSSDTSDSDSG
T3 sequence (Q13619 whole entry, looked up): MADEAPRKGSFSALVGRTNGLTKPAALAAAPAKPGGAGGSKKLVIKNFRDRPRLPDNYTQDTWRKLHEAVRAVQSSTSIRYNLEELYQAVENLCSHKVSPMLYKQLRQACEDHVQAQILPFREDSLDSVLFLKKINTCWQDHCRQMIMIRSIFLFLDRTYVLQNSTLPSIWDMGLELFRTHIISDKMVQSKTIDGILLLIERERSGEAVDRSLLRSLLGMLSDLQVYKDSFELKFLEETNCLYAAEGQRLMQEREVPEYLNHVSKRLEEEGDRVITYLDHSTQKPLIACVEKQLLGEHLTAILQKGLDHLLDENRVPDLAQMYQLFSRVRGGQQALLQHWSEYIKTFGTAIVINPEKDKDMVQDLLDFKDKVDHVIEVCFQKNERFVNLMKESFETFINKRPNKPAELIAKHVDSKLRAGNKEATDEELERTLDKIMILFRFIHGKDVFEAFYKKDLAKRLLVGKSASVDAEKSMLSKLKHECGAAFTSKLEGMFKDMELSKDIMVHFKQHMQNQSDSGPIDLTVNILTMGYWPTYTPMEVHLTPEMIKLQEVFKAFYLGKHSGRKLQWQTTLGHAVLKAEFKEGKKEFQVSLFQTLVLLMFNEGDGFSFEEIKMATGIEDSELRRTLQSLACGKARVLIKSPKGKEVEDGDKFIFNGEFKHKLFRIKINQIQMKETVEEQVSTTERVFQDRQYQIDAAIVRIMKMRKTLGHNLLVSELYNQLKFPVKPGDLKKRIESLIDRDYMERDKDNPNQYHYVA
T3 sequence (Q96SW2 whole entry, looked up): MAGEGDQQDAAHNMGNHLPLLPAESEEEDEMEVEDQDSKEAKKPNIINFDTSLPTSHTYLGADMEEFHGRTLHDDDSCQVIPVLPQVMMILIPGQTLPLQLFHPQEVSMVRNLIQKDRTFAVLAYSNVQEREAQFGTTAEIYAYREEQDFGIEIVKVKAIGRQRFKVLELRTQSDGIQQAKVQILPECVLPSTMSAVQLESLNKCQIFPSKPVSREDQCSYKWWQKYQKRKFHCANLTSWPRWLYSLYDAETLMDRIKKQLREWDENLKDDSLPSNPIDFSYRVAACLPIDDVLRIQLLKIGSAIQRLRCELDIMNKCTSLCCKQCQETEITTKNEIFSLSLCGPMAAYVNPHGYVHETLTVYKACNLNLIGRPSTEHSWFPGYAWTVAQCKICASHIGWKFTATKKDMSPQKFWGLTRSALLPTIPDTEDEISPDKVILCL
T1 sequence (Q13619 whole entry, looked up): as the sequence (Q13619 whole entry, looked up) above
T1 sequence (Q15059 whole entry, looked up): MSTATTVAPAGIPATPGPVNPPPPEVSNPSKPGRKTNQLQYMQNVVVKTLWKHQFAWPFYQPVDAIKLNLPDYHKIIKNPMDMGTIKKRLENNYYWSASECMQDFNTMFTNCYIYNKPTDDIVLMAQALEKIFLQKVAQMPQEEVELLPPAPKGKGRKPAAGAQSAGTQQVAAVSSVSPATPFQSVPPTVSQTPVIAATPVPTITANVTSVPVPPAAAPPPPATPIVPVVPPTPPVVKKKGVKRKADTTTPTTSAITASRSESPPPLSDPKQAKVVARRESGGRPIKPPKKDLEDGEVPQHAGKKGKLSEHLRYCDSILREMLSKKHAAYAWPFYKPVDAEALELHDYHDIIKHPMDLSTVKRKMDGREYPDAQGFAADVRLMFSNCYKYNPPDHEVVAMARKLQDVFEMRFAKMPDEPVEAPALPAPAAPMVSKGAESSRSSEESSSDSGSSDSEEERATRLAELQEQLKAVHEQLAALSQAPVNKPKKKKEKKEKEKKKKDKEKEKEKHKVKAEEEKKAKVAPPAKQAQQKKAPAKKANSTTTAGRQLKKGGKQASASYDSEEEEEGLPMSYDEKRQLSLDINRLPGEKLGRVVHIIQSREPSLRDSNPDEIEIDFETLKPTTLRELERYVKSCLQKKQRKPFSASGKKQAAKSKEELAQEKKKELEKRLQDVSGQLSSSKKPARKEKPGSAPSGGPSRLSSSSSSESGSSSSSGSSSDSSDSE
T1 sequence (Q96SW2 whole entry, looked up): as the sequence (Q96SW2 whole entry, looked up) above
Protein cereblon/Eukaryotic peptide chain release factor GTP-binding subunit ERF3A/Cullin-4A (Homo sapiens), sequence (P15170 whole entry, looked up): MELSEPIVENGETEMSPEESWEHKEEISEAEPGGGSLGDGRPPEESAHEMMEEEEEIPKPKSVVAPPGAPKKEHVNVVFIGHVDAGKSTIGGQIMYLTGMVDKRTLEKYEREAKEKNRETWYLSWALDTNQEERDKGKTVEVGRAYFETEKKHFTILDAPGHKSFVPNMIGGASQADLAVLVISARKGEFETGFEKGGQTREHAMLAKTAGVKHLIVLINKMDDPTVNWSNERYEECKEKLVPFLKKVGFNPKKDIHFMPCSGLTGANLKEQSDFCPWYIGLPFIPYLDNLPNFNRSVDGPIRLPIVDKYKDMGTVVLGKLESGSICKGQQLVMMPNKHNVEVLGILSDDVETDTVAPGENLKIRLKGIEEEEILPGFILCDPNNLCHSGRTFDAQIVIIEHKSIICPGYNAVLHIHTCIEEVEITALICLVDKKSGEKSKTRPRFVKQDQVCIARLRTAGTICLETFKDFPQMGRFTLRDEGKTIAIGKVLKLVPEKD
Protein cereblon/Eukaryotic peptide chain release factor GTP-binding subunit ERF3A/Cullin-4A (Homo sapiens), sequence (Q13619 whole entry, looked up): as the sequence (Q13619 whole entry, looked up) above
Protein cereblon/Eukaryotic peptide chain release factor GTP-binding subunit ERF3A/Cullin-4A (Homo sapiens), sequence (Q96SW2 whole entry, looked up): as the sequence (Q96SW2 whole entry, looked up) above

Activity [1]: inactive | pIC50 [2]: 10.49 | Activity [3]: Active | Activity [4]: Active | Activity [5]: Active | Activity [6]: Active | Activity [7]: Active | Activity [8]: inactive | Activity [9]: inactive | Activity [10]: inactive | Cp [18]: Bld | Drug uptake [19]: Bld | Drug uptake [20]: Bld
SMILES: Cc1nnc2n1Cc1sc(C#Cc3cnn(CCCC#Cc4cccc5c4CN(C4CCC(=O)NC4=O)C5=O)c3)c(Cc3ccccc3)c1OC2 (configuration not stated)
Activity [11]: Dose-dependent effect | Activity [12]: >40% | Activity [13]: inactive | Activity [14]: Active | Activity [15]: Active | Activity [16]: Active | Activity [17]: Active | Activity [21]: Active | Activity [22]: Non-Toxic
